CAL PDZ FP-1: inhibitors of human CAL PDZ peptide binding. Q9HD26. purified CAL PDZ, TMR-peptide fluorescence polarization, 1 h. inhibition, % at 24.9 µM. 0.92% of 300,000 active;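 active = mean inhibition of at least 30% with at least half of replicates also reaching 30%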
SR-BI HDL uptake: blocks mouse SR-BI lipid uptake from DiI-HDL | inhibition, % at 12.5 µM | 0.96% of 320,000 active | ldlA[mSR-BI] CHO cells, DiI-HDL uptake fluorescence, 3 h | Q61009;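 active = mean replicate inhibition of at least 70% and a set share of replicates each scoring 70 or more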
Target sequence (Q61009 whole entry, looked up): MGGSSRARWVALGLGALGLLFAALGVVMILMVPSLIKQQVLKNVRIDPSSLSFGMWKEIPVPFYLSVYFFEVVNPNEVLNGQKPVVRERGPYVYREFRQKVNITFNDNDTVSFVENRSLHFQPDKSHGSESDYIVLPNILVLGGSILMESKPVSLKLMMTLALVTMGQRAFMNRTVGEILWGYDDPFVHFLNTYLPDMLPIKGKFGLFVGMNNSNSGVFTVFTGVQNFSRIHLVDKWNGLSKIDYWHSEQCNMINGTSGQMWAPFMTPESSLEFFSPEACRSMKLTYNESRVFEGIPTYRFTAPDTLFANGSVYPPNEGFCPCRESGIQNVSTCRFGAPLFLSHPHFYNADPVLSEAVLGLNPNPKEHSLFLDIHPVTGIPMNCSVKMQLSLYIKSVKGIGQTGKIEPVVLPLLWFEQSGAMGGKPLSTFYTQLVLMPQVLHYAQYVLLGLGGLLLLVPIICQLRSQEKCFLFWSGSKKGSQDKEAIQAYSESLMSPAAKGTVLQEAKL
CAL PDZ FP-2: inhibitors of human CAL PDZ peptide binding; Q9HD26; purified CAL PDZ, TMR-peptide fluorescence polarization, 1 h; 0.02% of 330,000 active; inhibition, % at 20 µM;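 active = highest replicate inhibition of at least 40%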
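System: purified tagged CAL PDZ domain construct (CerCALP). Schedule: 1 h incubation at room temperature before polarization reading. Medium: 25 mM sodium phosphate pH 7.4, 150 mM NaCl, TCEP, IgG, Thesit. Read-out: percent inhibition from loss of millipolarization. Measured by: FP readout, S and P plane fluorescence. Probe or stimulus: fluorescent TMR peptide probe.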
SR-BI uptake up: SR-BI HDL lipid transfer activation. activation, % at 12.5 µM. AID 504775. 0.096% of 320,000 active. CHO ldlA[mSR-BI] cells, DiI-HDL uptake fluorescence, 3 h; 100 = double the neutral-control signal;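 active = mean replicate activation of at least 60% and every replicate at or above 60%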
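material = CHO ldlA[mSR-BI] cells | medium = Ham's F12 with 0.5% BSA, HEPES 25 mM, pH 7.4 | reagent = fluorescent DiI-HDL, 10 µg/mL final | compound dosing = single-point compound dose | incubation = 3 h, 37 °C | measured by = bottom-read fluorescence, 550/595 nm | measure = HDL uptake via cellular fluorescence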
dFosB activator: activators of mouse delta FosB homodimer; activation, % at 25 µM; P13346; 0.99% of 340,000 active; purified delta FosB, TAMRA-CDK5 oligo fluorescence polarization; percent of positive-control signal above neutral wells;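 active = mean activation above about 17%, with every replicate also reaching it, limit read from the data, passing the limit was not always enough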
Hits are given with their value. Sampled rows, rich in hits. Any-hit rate of the full collection: about 2.8%.

For CC(=O)NC(C)Cc1cn(Cc2ccccc2)c2ccccc12 (stereo not drawn) the results were CAL PDZ FP-1 inactive, SR-BI HDL uptake inactive, CAL PDZ FP-2 inactive, SR-BI uptake up inactive and dFosB activator inactive.
`COc1cccc(/C=N/NC(=O)c2c(C)nc3ccc(Cl)cn23)c1O` gave CAL PDZ FP-1 62.1, SR-BI HDL uptake 120.5, CAL PDZ FP-2 inactive, SR-BI uptake up inactive and dFosB activator inactive.
`COc1ccccc1/C=N/NC(=O)c1cccc(NC(=O)c2ccccc2Cl)c1` gave CAL PDZ FP-1 inactive, SR-BI HDL uptake 77, SR-BI uptake up inactive and dFosB activator inactive.
For CN(C(=O)Cn1cc(C(F)(F)F)ccc1=O)c1c(N)n(Cc2ccccc2)c(=O)[nH]c1=O the results were CAL PDZ FP-1 inactive, SR-BI HDL uptake inactive, CAL PDZ FP-2 inactive, SR-BI uptake up inactive and dFosB activator inactive.
For COCC(C)n1c(SCC(=O)N2CC(=O)Nc3ccccc32)nc2ccccc2c1=O (stereo not drawn) the results were CAL PDZ FP-1 47, SR-BI HDL uptake inactive, CAL PDZ FP-2 inactive, SR-BI uptake up inactive and dFosB activator inactive.
Screening COc1cccc(N(CC(=O)NC2CCCCC2)C(=O)CCC(=O)Nc2nc(C)cs2)c1 returned CAL PDZ FP-1 inactive, CAL PDZ FP-2 inactive and dFosB activator inactive.
Screening CC(=O)NCCC1CCN(C(=O)C2CCC(=O)N(C3CCCC3)C2)CC1 (stereo not drawn) returned CAL PDZ FP-1 inactive, SR-BI HDL uptake inactive, CAL PDZ FP-2 inactive, SR-BI uptake up inactive and dFosB activator inactive.
COc1ccc(C(=O)NCC(=O)OCc2ccc(Cl)cc2Cl)cc1OC was read as SR-BI HDL uptake inactive, CAL PDZ FP-2 inactive, SR-BI uptake up inactive and dFosB activator inactive.
Screening CCC(NC(=O)c1ccncc1)c1ccccc1 (stereo not drawn) returned SR-BI HDL uptake inactive, CAL PDZ FP-2 inactive, SR-BI uptake up inactive and dFosB activator inactive.
Screening CCN1C(=O)/C(=C2\C=Cc3ccccc3N2CC)SC1=S returned CAL PDZ FP-1 inactive, SR-BI HDL uptake 74, CAL PDZ FP-2 inactive, SR-BI uptake up inactive and dFosB activator inactive.
`CN(CCc1nc2ccc(Cl)cc2[nH]1)Cc1nc(CC2CC2)no1` gave CAL PDZ FP-1 inactive, CAL PDZ FP-2 inactive and dFosB activator inactive.
Screening COC(=O)c1cc(=O)n2c(sc3ccccc32)c1C#N returned CAL PDZ FP-1 inactive, SR-BI HDL uptake inactive, CAL PDZ FP-2 inactive, SR-BI uptake up inactive and dFosB activator inactive.
For COc1ccc(-c2nn(-c3ccccc3)cc2/C=N/NC(=O)c2ccc(Br)o2)cc1 the results were CAL PDZ FP-1 inactive, SR-BI HDL uptake 82.0, CAL PDZ FP-2 inactive, SR-BI uptake up inactive and dFosB activator inactive.
For N#Cc1ccccc1OCC(=O)NNC(=O)CNC(=O)c1ccc(Br)o1 the results were CAL PDZ FP-1 inactive, SR-BI HDL uptake inactive, CAL PDZ FP-2 inactive, SR-BI uptake up inactive and dFosB activator inactive.
Screening CCC1(c2ccccc2)NC(=O)N(CC(=O)Nc2ccc3c(C)cc(=O)oc3c2)C1=O (stereo not drawn) returned CAL PDZ FP-1 inactive, SR-BI HDL uptake inactive, CAL PDZ FP-2 inactive, SR-BI uptake up inactive and dFosB activator inactive.
`Cc1cccc(Nc2nc(-c3sc(C)nc3C)cs2)c1` gave CAL PDZ FP-1 inactive, SR-BI HDL uptake 85, CAL PDZ FP-2 inactive, SR-BI uptake up inactive and dFosB activator inactive.
For CC1CN(C(=O)CSc2cn(CC(=O)N3CCOCC3)c3ccccc23)CC(C)O1 (stereo not drawn) the results were CAL PDZ FP-1 inactive, SR-BI HDL uptake inactive, CAL PDZ FP-2 inactive, SR-BI uptake up inactive and dFosB activator inactive.
Screening COc1ccc(NS(=O)(=O)c2ccc3oc(=S)[nH]c3c2)cc1 returned CAL PDZ FP-1 31, CAL PDZ FP-2 inactive and dFosB activator inactive.
Screening COc1ccc(-c2nc(-c3ccccc3)c(-c3cc([N+](=O)[O-])ccc3C)[nH]2)cc1OC returned CAL PDZ FP-1 inactive, SR-BI HDL uptake inactive, CAL PDZ FP-2 inactive, SR-BI uptake up inactive and dFosB activator inactive.
Screening COc1ccc([N+](=O)[O-])cc1NC(=O)c1ccccc1SC returned CAL PDZ FP-1 inactive, SR-BI HDL uptake 77.3, CAL PDZ FP-2 inactive, SR-BI uptake up inactive and dFosB activator inactive.
Screening CCN(CC(=O)NCc1ccc(F)cc1)C(=O)c1cccnc1SC returned CAL PDZ FP-1 inactive, CAL PDZ FP-2 inactive and dFosB activator inactive.
COc1ccc(-n2nc(C(=O)NCC(=O)N3CCN(c4ccccn4)CC3)c3ccccc3c2=O)c(OC)c1 was read as CAL PDZ FP-1 43, SR-BI HDL uptake inactive, CAL PDZ FP-2 inactive, SR-BI uptake up inactive and dFosB activator inactive.
For Cc1cc(OCc2cc(C(=O)NC(C)c3c(C)nn(C)c3C)no2)cc(C)c1Cl (stereo not drawn) the results were CAL PDZ FP-1 inactive, SR-BI HDL uptake inactive, CAL PDZ FP-2 inactive, SR-BI uptake up inactive and dFosB activator inactive.
For CCOC(=O)c1c(-c2ccccc2)csc1NC(=O)/C(C#N)=C\c1ccc(O)c(OC)c1 the results were CAL PDZ FP-1 inactive, SR-BI HDL uptake 85, CAL PDZ FP-2 inactive, SR-BI uptake up inactive and dFosB activator inactive.
`COc1ccccc1OCCC(=O)OCC(=O)Nc1ccc(Br)cc1F` gave CAL PDZ FP-1 54, SR-BI HDL uptake inactive, CAL PDZ FP-2 inactive, SR-BI uptake up inactive and dFosB activator inactive.
For COc1ccc(OC)c(C2c3[nH]c4ccccc4c3C[C@H]3C(=O)N(C4CC4)CC(=O)N23)c1 (stereo partly drawn) the results were CAL PDZ FP-1 inactive, CAL PDZ FP-2 inactive and dFosB activator inactive.
For COc1ccc(Br)cc1/C=N/NC(=O)c1ccc2nc[nH]c2c1 the results were SR-BI HDL uptake inactive, CAL PDZ FP-2 inactive, SR-BI uptake up inactive and dFosB activator inactive.
Screening COc1cc2c(cc1OC)C(c1ccccc1Cl)N(C)CC2 (stereo not drawn) returned CAL PDZ FP-1 inactive, SR-BI HDL uptake inactive, CAL PDZ FP-2 inactive, SR-BI uptake up inactive and dFosB activator inactive.
Screening OCCC1CN(CC#Cc2ccccc2)CCN1C1CCCC1 (stereo not drawn) returned CAL PDZ FP-1 91, SR-BI HDL uptake inactive, CAL PDZ FP-2 inactive, SR-BI uptake up inactive and dFosB activator inactive.
Screening COc1ccc(-c2nc(NC(=O)c3ccccc3)sc2-c2ccc([N+](=O)[O-])cc2)cc1 returned CAL PDZ FP-1 inactive, SR-BI HDL uptake 79, CAL PDZ FP-2 inactive, SR-BI uptake up inactive and dFosB activator inactive.
O=C(/C=C\c1ccc2c(c1)OCO2)CC1(O)C(=O)Nc2ccccc21 (stereo not drawn) was read as CAL PDZ FP-1 89, SR-BI HDL uptake inactive, SR-BI uptake up inactive and dFosB activator inactive.
`O=C(COC(=O)COc1ccccc1)Nc1ccc(Br)cc1F` gave CAL PDZ FP-1 inactive, SR-BI HDL uptake inactive, CAL PDZ FP-2 inactive, SR-BI uptake up 63 and dFosB activator inactive.

Compound activity: PubChem BioAssay, Broad Institute
